# UBC13 inh – human UBC13 polyubiquitination inhibition. inhibition, % at 20 µM. P61088. 0.47% of 330,000 active. UBC13 polyubiquitin chain formation, TR-FRET; in the data active = inhibition above about 45%, passing the limit was not always enough; inconclusive = no clear call, values can overlap the other calls
# ALR inh – blocks human ALR sulfhydryl oxidase activity | purified ALR, DTT oxidation, H2O2 HRP-luminol luminescence | inhibition, % (concentration not given with the values) | 3.8% of 290,000 active;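 active = mean replicate inhibition above about 79%, with every replicate also reaching it, limit read from the data; inconclusive = only one of the two criteria met; inactive = mean below limit and not every replicate reaching it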
# RBBP9 inh – human RBBP9 hydrolase inhibition; O75884; recombinant RBBP9, FP-Rh probe fluorescence polarization; inhibition, % at 7.94 µM; 0.2% of 220,000 active;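 active = inhibition above the campaign mean of all tested compounds plus 3 SD, cut at about 14% in these data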;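 also: plate controls were DMSO wells with RBBP9 for no effect and wells lacking RBBP9 protein for full effect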
#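 Controls: DMSO-treated enzyme wells and wells lacking RBBP9 | Material: RBBP9 protein | Technique: Fluorescence polarization | Replication: Single well per compound, no replicates | Buffer or medium: Tris-NaCl-Pluronic buffer, pH 8.0 | Timing: 30 min compound preincubation, 45 min probe labeling, 25 °C | Read-out basis: Percent inhibition from mP, scaled between DMSO and no-protein wells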
# SUMO HTRF inh – SUMOylation inhibition | P63279 | HTRF SUMOylation assay, SAE1/SAE2 + UBC9, in vitro | inhibition, % at 35 µM | 0.36% of 290,000 active | AID 2006; in the data active = inhibition above about 50%, passing the limit was not always enough; inconclusive = no clear call, values can overlap the other calls
# PREPL inhibitor – inhibitors of human prolyl oligopeptidase-like enzyme PREPL; Q4J6C6; recombinant PREPL, fluorescence polarization activity-based probe; 0.68% of 320,000 active; AID 2751; inhibition, % at 5.96 µM; in the data active = inhibition above about 43%;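 also: 0% = enzyme with DMSO and 100% = wells lacking enzyme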
# Target sequence (Q4J6C6 whole entry, looked up): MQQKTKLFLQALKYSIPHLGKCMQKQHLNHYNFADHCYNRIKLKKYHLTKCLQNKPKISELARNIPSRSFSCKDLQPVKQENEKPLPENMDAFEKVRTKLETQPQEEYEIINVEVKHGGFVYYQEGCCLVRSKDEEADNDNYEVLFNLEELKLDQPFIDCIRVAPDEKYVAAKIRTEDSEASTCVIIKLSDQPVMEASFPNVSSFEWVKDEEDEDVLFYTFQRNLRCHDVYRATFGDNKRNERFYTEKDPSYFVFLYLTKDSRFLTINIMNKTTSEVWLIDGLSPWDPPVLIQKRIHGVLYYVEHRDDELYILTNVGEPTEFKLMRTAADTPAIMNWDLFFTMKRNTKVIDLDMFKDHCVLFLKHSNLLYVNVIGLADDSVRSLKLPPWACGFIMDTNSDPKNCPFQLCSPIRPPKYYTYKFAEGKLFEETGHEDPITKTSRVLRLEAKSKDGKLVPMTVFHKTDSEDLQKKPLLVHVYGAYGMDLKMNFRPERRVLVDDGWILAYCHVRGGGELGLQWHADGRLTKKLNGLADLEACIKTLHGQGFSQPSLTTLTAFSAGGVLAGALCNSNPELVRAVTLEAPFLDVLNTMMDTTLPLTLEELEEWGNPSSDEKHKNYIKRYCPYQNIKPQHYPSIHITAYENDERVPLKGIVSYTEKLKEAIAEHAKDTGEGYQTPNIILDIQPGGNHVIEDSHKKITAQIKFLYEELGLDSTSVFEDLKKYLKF
# Rin1-Abl PPI inh – inhibitors of human Rin1-Abl protein interaction; P00519+Q13671; TR-FRET Rin1/Abl binding, biochemical; inhibition, % at 7.35 µM; 0.4% of 360,000 active; AID 588664; in the data active = inhibition above about 5%, passing the limit was not always enough
# RBBP9 inh conf – human RBBP9 inhibition, confirmation | shares compounds with RBBP9 inh | recombinant RBBP9, FP-Rh probe fluorescence polarization | inhibition, % at 7.94 µM | 36% of 410 active;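 active = inhibition above the hit cutoff derived for the primary screen, cut at about 15% in these data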;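 also: 0% = RBBP9 with DMSO and 100% = wells lacking RBBP9 protein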
# Starred values were filed as active, the others as inactive; ? = inconclusive; . = no result given. Shown are actives, neighbours in structure and some others; about 4.3% of the full set was active somewhere.
SMILES,UBC13 inh,ALR inh,RBBP9 inh,SUMO HTRF inh,PREPL inhibitor,Rin1-Abl PPI inh,RBBP9 inh conf
NNc1nnc2c3cc(F)ccc3n(Cc3ccccc3)c2n1,-12.4,.,19.6*,20.3,-3.8,1.5,5.5
COc1cccc(NC(=O)Cn2c(=O)n(-c3ccccc3)c(=O)c3oc4ccccc4c32)c1,-5.2,-6.5,16.0*,-9.1,-10.8,0.1,-2.5
CSc1ncccc1C(=O)OCC(=O)Nc1ccc2c(c1)CCC2,13.6,-5.1,.,.,1.8,-0.9,.
Cc1[nH]c2ccc(C(=O)N3CCC(C(N)=O)CC3)cc2c1C,-8.7,?,.,.,1.4,0.9,.
O=C(CCC(=O)OCc1ccc([N+](=O)[O-])cc1Cl)Nc1ccccc1,-5.7,-3.0,.,20.3,-0.5,-3.7,.
Cc1cccnc1Nc1nc(-c2ccc(O)c(O)c2)cs1,11.5,99.4*,25.4*,-3.0,3.1,6.5,55.2*
Cc1cc(C(=O)NN=C2C3CC4CC(C3)CC2C4)c2ccccc2n1,6.8,-8.0,14.8*,-4.0,2.2,1.3,6.7
O=C(COC(=O)/C=C/c1ccccc1)NC1CCCCCC1,0.0,.,.,.,.,0.1,.
Cc1ccc(S(=O)(=O)NNC(=S)Nc2ccc(Cl)cc2)cc1,-14.8,?,-3.4,14.9,-1.3,-1.9,.
O=C(Nc1ccccc1)c1cccc(=O)o1,1.2,.,17.5*,13.8,7.1,-1.1,4.1
S=C1NCCNC(=S)NCCOCCOCCOCCN1,-17.3,3.3,5.6,3.8,14.4,-1.1,.
Cc1cccc(C)c1NC(=O)C(=O)NCC1CCCN1S(=O)(=O)c1cccs1 (centres undefined),7.2,1.0,.,.,0.5,1.9,.
O=C(NN1CCOCC1)c1ccc(Cl)cc1[N+](=O)[O-],-4.1,-7.4,.,3.9,0.5,-0.3,.
Cc1ccc2oc(-c3cccc(N)c3)nc2c1,15.3,-12.0,-2.0,28.4,23.0,-0.3,.
CCN(CC(=O)Nc1ccc(NC(C)=O)cc1)C(=O)/C=C/c1cn(-c2ccccc2)nc1-c1cccs1,9.3,-11.1,.,.,6.0,-1.3,.
CC(C)n1cc(/C=C2\NC(=O)N(c3cccc(Cl)c3)C2=O)c2ccccc21,-16.3,.,-3.4,12.5,-1.1,0.7,.
COC(=O)C1C(=O)OC(C)(C)C1C(C)C(=O)c1ccccc1 (centres undefined),5.5,-6.1,14.5*,4.1,-7.3,-2.3,7.2
O=C1N(c2ccccc2)C(c2ccccc2)N2CCCN12 (centres undefined),-2.0,-24.2,-4.8,5.6,-4.3,-0.1,.
CCc1cc(/C(Cc2ccc3ccccc3n2)=N\O)c(O)cc1O,9.3,21.8,46.3*,-8.7,27.7,-0.6,50.3*
COc1ccc(NC(=O)CSCc2cc(=O)n3nc(C4CC4)sc3n2)cc1,-0.2,40.7,.,-2.8,6.3,2.3,.
Oc1ccc(Nc2nc(-c3ccc(O)cc3)cs2)cc1,0.8,100.0*,18.1*,-11.8,22.4,-0.9,14.3*
CCC/C(=N\NC(=O)c1csc(C)c1C)c1cccs1,-5.2,17.6,16.2*,2.4,6.9,3.5,11.7
CCCCC[C@H](O)/C=C/[C@@H]1[C@@H](C/C=C\CCCC(=O)OC)[C@@H](O)C[C@H]1O,2.7,.,18.0*,.,4.2,4.8,28.0*
O=C(CCNC(=O)c1ccc([N+](=O)[O-])cc1)Nc1cccc(S(=O)(=O)N2CCOCC2)c1,-1.4,-2.3,.,.,11.5,-0.5,.
O=C(C[n+]1ccc(C(=O)NCCCO)cc1)c1cccc(Br)c1,3.2,.,62.6*,10.9,5.1,0.2,6.2
SMILES,UBC13 inh,ALR inh,RBBP9 inh,SUMO HTRF inh,PREPL inhibitor,Rin1-Abl PPI inh,RBBP9 inh conf
CCN(CC)S(=O)(=O)c1cccc(NC(=O)CN2C(=O)NC3(CCOc4ccccc43)C2=O)c1 (centres undefined),-2.2,.,.,.,.,0.7,.
OC(COCc1ccc2c(c1)OCO2)CN1CCCCC1 (centres undefined),-4.9,-5.7,-12.0,-11.6,1.1,-4.0,.
C[C@H](CO)N1C[C@H](C)[C@@H](CN(C)C)Oc2c(NS(=O)(=O)c3cccs3)cccc2C1=O,-2.9,-3.2,.,.,3.7,-3.4,.
N#CC1=C(N)OC2=C(C(=O)CCC2)[C@]12C(=O)N(CC(N)=O)c1ccccc12,6.9,-2.0,-1.6,1.7,-5.5,-1.4,.
O=C1Nc2ccccc2N=C(c2ccccc2)C1N(C(=O)c1ccnc2ccccc12)c1ccccc1 (centres undefined),.,.,.,.,.,2.4,.
CCC(=O)Oc1ccc2c(C)cc(=O)oc2c1C(=O)CC,1.2,.,18.3*,4.1,-1.8,-0.9,11.4
Cc1ccc2c(c1)c1cccc3c1n2CCN3CCC(N)=O,-1.4,14.7,17.0*,-4.7,29.6,-1.7,13.6
Cc1ccc(S(=O)(=O)NCCC(=O)N2CCN(Cc3ccccc3)CC2)cc1,-5.4,-14.5,29.1*,6.3,15.4,3.5,6.1
CC1CN(Cc2c(O)ccc3c2oc(=O)c2ccccc23)CC(C)O1 (centres undefined),37.2,31.1,19.0*,33.7,10.5,-5.4,63.3*
Cc1ccc(NCC(=O)N/N=C/c2cccn2C)cc1,-9.4,.,17.4*,9.7,1.0,-1.6,5.4
O=S(=O)(c1cccs1)N1CN(Cc2ccco2)c2nc3ccccc3nc21,-13.9,0.8,33.5*,19.6,36.3,-3.7,0.2
CCOC(=O)Cc1nn(C)c(=O)c2ccccc12,-1.6,-2.8,15.9*,0.6,22.9,-0.2,0.0
CC(=O)C(C(C)=O)c1c(Cl)c(O)c(O)c2c(C(=O)c3ccccc3)coc12,-9.6,.,25.6*,23.2,11.6,3.7,33.8*
COc1ccc(S(=O)(=O)N2CCN(CC3CC=CCC3)CC2)cc1 (centres undefined),-2.3,4.3,.,-3.8,1.1,1.4,.
O=C(c1ccccc1F)N1CCN(c2ccc([N+](=O)[O-])cc2-n2cccc2)CC1,-10.0,.,15.9*,25.9,22.6,-2.1,3.7
COc1cc(NC(=O)c2cc(-c3cc(F)ccc3OC(C)C)n[nH]2)cc(OC)c1OC,.,.,.,.,.,0.1,.
CCNC(=O)C1CCCN(C(=O)c2ccc(C(=O)OC)cc2)CC1 (centres undefined),.,.,.,.,.,-2.7,.
COc1cccc(-c2nc(CS(=O)(=O)CC(=O)NCc3ccccc3)c(C)o2)c1,2.6,.,-7.0,1.1,4.9,1.2,.
CCCCCCCC1CC(CSC(=N)N)OC1=O (centres undefined),20.6,.,23.4*,5.5,2.5,0.5,5.8
Clc1cccc2sc(-c3nnc(-c4ccccc4)o3)c(Cl)c12,20.2,-3.5,19.7*,.,0.3,-2.6,6.6
CCCC(NC(=O)Cc1c(C)c2c(cc(C)c3c(C)coc32)oc1=O)C(=O)O (centres undefined),1.9,.,.,23.5,3.9,1.4,.
Cc1nc2ccccn2c(=O)c1CCN1CCC(C(=O)c2ccc(F)cc2)CC1,-5.4,6.7,5.0,24.1,26.6,-0.6,.
Cc1cccc(C)c1C(O)c1ncc(-c2cccc(F)c2)[nH]1 (centres undefined),.,.,.,.,.,-1.4,.
